For part of these data: Results with a measured potency or affinity are listed apart. Activity calls are given as the source filed them.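 How the source made its calls, unless noted: active means calcium signal ratio cut to more than 3 SD under the fully stimulated control mean yet still positive, in both repeats and the primary screen; inactive means the rest.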
Molecular target: Short transient receptor potential channel 4 (Mus musculus) (UniProt Q9QUQ5)
Assay: blockers of DAMGO-evoked TRPC4 calcium flux – cell-based, second round, Fluo4, HEK293 TRPC4beta/mu-opioid, 1 µM, confirmation (AID 2637)
Conditions: at 1 µM; stronger effect = higher value
Summary of the method: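 System: HEK293 stable line co-expressing TRPC4beta and mu-opioid receptor; Repeats: duplicates; Benchmarks: ECmax and compound-free wells; Timing: Fluo4 loading 45 min, compound exposure 110 s; Dosing: one dose, 1 µM final; Also added: DAMGO, submaximal then ECmax; Signal: Fluo4 calcium fluorescence, kinetic real-time read after baseline.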

Sequence of Short transient receptor potential channel 4 (Mus musculus) (Q9QUQ5 whole entry, looked up): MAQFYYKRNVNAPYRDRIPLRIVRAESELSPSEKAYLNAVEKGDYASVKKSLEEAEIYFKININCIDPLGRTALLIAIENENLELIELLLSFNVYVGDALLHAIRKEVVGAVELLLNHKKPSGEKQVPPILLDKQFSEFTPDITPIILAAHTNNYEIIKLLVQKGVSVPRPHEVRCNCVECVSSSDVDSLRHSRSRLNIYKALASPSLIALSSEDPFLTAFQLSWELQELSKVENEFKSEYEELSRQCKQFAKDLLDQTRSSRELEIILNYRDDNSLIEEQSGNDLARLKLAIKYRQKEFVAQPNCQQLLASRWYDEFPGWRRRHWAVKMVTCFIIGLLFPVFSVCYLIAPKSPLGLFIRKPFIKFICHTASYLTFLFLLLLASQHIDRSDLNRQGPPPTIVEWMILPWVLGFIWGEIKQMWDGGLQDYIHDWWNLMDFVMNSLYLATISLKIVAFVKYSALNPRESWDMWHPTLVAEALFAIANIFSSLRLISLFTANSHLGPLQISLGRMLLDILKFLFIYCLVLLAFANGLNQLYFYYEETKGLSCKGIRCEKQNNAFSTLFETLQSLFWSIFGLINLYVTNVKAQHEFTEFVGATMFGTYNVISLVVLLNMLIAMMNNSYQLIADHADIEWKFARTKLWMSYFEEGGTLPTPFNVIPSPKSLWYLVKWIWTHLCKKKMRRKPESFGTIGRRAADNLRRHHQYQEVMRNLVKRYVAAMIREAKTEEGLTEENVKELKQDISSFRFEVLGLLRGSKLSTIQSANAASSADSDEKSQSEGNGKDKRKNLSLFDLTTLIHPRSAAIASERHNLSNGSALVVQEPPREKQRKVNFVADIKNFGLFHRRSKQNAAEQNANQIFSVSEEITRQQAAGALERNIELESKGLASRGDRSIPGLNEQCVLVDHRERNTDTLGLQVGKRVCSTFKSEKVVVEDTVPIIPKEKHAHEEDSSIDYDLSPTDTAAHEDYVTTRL

outcome, inactive:
CC(C)C(=O)N1CCN(c2nc(-c3ccccc3)c3c(c2C#N)CCCC3)CC1, CC(=O)n1cc([C@@H]2C=C(C(=O)NCc3ccccc3)O[C@H](OCc3ccc(CO)cc3)C2)c2ccccc21, CCN1CCN(c2nc(N)c([N+](=O)[O-])c(Nc3ccc(C)c(C)c3)n2)CC1, CN1/C(=C\C=[N+](C)c2ccccc2)C(C)(C)c2ccccc21, COc1cc(NC(=O)C(C)Oc2ccccc2)cc(OC)c1 (stereo not drawn), CCCCc1ccc(NC(=O)CSc2nnc(C)c(=O)n2N)cc1, O=C(COc1ccc(Br)cc1Cl)c1ccc[nH]1, Clc1cc(/C=N\NC2=NCCN2)cc(Cl)n1, Cc1cc(OCC(=O)N2CCCC2)cc(C)c1Cl, CCOC(=O)CC(NS(=O)(=O)c1ccc(OC)c(C)c1)c1cccc([N+](=O)[O-])c1 (stereo not drawn), O=C(COc1coc(CN2CCN(c3ccccc3F)CC2)cc1=O)Nc1ccccc1, CN(C)CCCNC(=O)/C=C/c1ccc(OCc2c(F)cccc2Cl)cc1, CC(C)c1cccc(OCCCCN(C)C)c1, CNc1oc(-c2ccccc2Cl)nc1P(=O)(c1ccccc1)c1ccccc1, Cc1ccc(C(=O)C[n+]2cccc3cc(C)ccc32)cc1, CCCN1CCN(C(=S)NCc2ccc(Cl)cc2)CC1, CC(=O)Nc1nc(-c2ccc3c(c2)CCN3C(=O)C2CC2)c(C)s1, COC(=O)c1ccccc1NC(=O)CCC(=O)N1CC(C)Oc2ccc(C)cc21 (stereo not drawn), CN1CCN(S(=O)(=O)c2ccc(Br)c3ccccc23)CC1, CC(C)(C)C(=O)NCCCc1nc2ccccc2n1CCCOc1ccc(Cl)cc1, CCN(CC)c1ccc(CNc2nc3ccccc3n2CCN2CCCCC2)cc1, O=[N+]([O-])c1ccc(S(=O)(=O)NCCCc2ccccc2)cc1, CC(=O)c1ccc(OCC(O)CN2CCN(S(=O)(=O)c3c(C)cc(C)cc3C)CC2)cc1 (stereo not drawn), CC(=O)c1ccc(N2CCN(c3ccc(S(=O)(=O)NCCCN(C)C)cc3[N+](=O)[O-])CC2)cc1, C=CCn1c(SCCN2CCCCC2)nc2c1c(=O)[nH]c(=O)n2C, CCCN(C(=O)COC(=O)C12CCC(=O)N1c1ccccc1S2)c1c(N)n(Cc2ccccc2)c(=O)[nH]c1=O (stereo not drawn), Cc1cc(C(=O)CN2C(=O)C(=O)N(CC(C)C)C2=O)c(C)n1-c1ccccc1F, C/C(=N\NC(=O)COc1ccc(C)cc1C(C)C)c1ccc(-n2ccnc2)cc1, COc1cc(/C=C2\C(=O)ON=C2c2ccccc2)cc(Cl)c1O, CN(CC(=O)Nc1ccc(F)cc1)C(=O)COC(=O)C1CCN(c2ccc(C(F)(F)F)cn2)CC1, CCCN(CCC)CCCNC(=O)c1cc2c(=O)n(C)c3ccccc3c2n1C, COc1ccccc1CC(=O)N1CCN(S(=O)(=O)c2ccccc2)CC1, O=C(COc1ccccc1)NC1CCCCCCC1, O=C(CC1C(=O)NCCN1C(=O)Nc1ccccc1)Nc1cc(Cl)cc(Cl)c1 (stereo not drawn), COc1ccc(NS(=O)(=O)c2cccc(C(=O)N3CCN(Cc4cc(OC)ccc4OC)CC3)c2)cc1, Cc1ccc(C(=O)c2no[n+]([O-])c2C(=O)c2ccc(C)cc2)cc1, O=C(NC1CCCC1)c1cc2ccccc2o1, COc1ccc(-n2cc(CNCc3cccnc3)c(-c3cccc(F)c3)n2)cc1, CN1CCCN(Cc2cccc3ccccc23)CC1

Molecular target: Short transient receptor potential channel 4 (Mus musculus) (UniProt Q9QUQ5)
Assay: calcium entry via TRPC4 opening agents – cell-based, HEK293 TRPC4/mu-opioid, Fluo-4 calcium, dose response (AID 434937;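 active means primary screen activator hit with a dose response curve and TRPC4 channel activation at any tested dose; inactive means no activation, no dose response, or not a primary hit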;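 further: HEK293 cells coexpressing mouse TRPC4 with mu-opioid receptor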)
Conditions: HEK293 TRPC4 cells, Fluo-4 calcium fluorescence ratio; series mostly up to 20 µM; activation ratio: at the top concentration

Activation ratio, inactive:
CC(C)C(=O)N1CCN(c2nc(-c3ccccc3)c3c(c2C#N)CCCC3)CC1 0.46, CC(=O)n1cc([C@@H]2C=C(C(=O)NCc3ccccc3)O[C@H](OCc3ccc(CO)cc3)C2)c2ccccc21 0.59, CCN1CCN(c2nc(N)c([N+](=O)[O-])c(Nc3ccc(C)c(C)c3)n2)CC1 2.33, CN1/C(=C\C=[N+](C)c2ccccc2)C(C)(C)c2ccccc21 2.78, COc1cc(NC(=O)C(C)Oc2ccccc2)cc(OC)c1 (stereo not drawn) 0.05, CCCCc1ccc(NC(=O)CSc2nnc(C)c(=O)n2N)cc1 1.01, O=C(COc1ccc(Br)cc1Cl)c1ccc[nH]1 1.48, Clc1cc(/C=N\NC2=NCCN2)cc(Cl)n1 3.6, Cc1cc(OCC(=O)N2CCCC2)cc(C)c1Cl 17, CCOC(=O)CC(NS(=O)(=O)c1ccc(OC)c(C)c1)c1cccc([N+](=O)[O-])c1 (stereo not drawn) -1.33, O=C(COc1coc(CN2CCN(c3ccccc3F)CC2)cc1=O)Nc1ccccc1 -0.07, CN(C)CCCNC(=O)/C=C/c1ccc(OCc2c(F)cccc2Cl)cc1 17.3, CC(C)c1cccc(OCCCCN(C)C)c1 20.5, CNc1oc(-c2ccccc2Cl)nc1P(=O)(c1ccccc1)c1ccccc1 -1.14, Cc1ccc(C(=O)C[n+]2cccc3cc(C)ccc32)cc1 7.71, CCCN1CCN(C(=S)NCc2ccc(Cl)cc2)CC1 10.5, CC(=O)Nc1nc(-c2ccc3c(c2)CCN3C(=O)C2CC2)c(C)s1 -0.99, COC(=O)c1ccccc1NC(=O)CCC(=O)N1CC(C)Oc2ccc(C)cc21 (stereo not drawn) -0.68, CN1CCN(S(=O)(=O)c2ccc(Br)c3ccccc23)CC1 14.6, CC(C)(C)C(=O)NCCCc1nc2ccccc2n1CCCOc1ccc(Cl)cc1 0.33, CCN(CC)c1ccc(CNc2nc3ccccc3n2CCN2CCCCC2)cc1 0.32, O=[N+]([O-])c1ccc(S(=O)(=O)NCCCc2ccccc2)cc1 2.33, CC(=O)c1ccc(OCC(O)CN2CCN(S(=O)(=O)c3c(C)cc(C)cc3C)CC2)cc1 (stereo not drawn) 32.8, CC(=O)c1ccc(N2CCN(c3ccc(S(=O)(=O)NCCCN(C)C)cc3[N+](=O)[O-])CC2)cc1 12.6, C=CCn1c(SCCN2CCCCC2)nc2c1c(=O)[nH]c(=O)n2C 12.6, CCCN(C(=O)COC(=O)C12CCC(=O)N1c1ccccc1S2)c1c(N)n(Cc2ccccc2)c(=O)[nH]c1=O (stereo not drawn) 0.98, Cc1cc(C(=O)CN2C(=O)C(=O)N(CC(C)C)C2=O)c(C)n1-c1ccccc1F 0.67, C/C(=N\NC(=O)COc1ccc(C)cc1C(C)C)c1ccc(-n2ccnc2)cc1 36.9, COc1cc(/C=C2\C(=O)ON=C2c2ccccc2)cc(Cl)c1O 46.1, CN(CC(=O)Nc1ccc(F)cc1)C(=O)COC(=O)C1CCN(c2ccc(C(F)(F)F)cn2)CC1 -0.25, CCCN(CCC)CCCNC(=O)c1cc2c(=O)n(C)c3ccccc3c2n1C 13.7, COc1ccccc1CC(=O)N1CCN(S(=O)(=O)c2ccccc2)CC1 -0.44, O=C(COc1ccccc1)NC1CCCCCCC1 -2.12, O=C(CC1C(=O)NCCN1C(=O)Nc1ccccc1)Nc1cc(Cl)cc(Cl)c1 (stereo not drawn) 10.1, COc1ccc(NS(=O)(=O)c2cccc(C(=O)N3CCN(Cc4cc(OC)ccc4OC)CC3)c2)cc1 -0.51, Cc1ccc(C(=O)c2no[n+]([O-])c2C(=O)c2ccc(C)cc2)cc1 26.6, O=C(NC1CCCC1)c1cc2ccccc2o1 2.16, COc1ccc(-n2cc(CNCc3cccnc3)c(-c3cccc(F)c3)n2)cc1 0.41, CN1CCCN(Cc2cccc3ccccc23)CC1 5.28

— PubChem BioAssay
